Results published in ChEMBL document CHEMBL3865799, “Synthesis of a series of novel dihydroartemisinin monomers and dimers containing chalcone as a linker and their anticancer activity” (Eur J Med Chem, 2016).

Assays:
[1] = Cytotoxicity against human LS180 cells assessed as cell growth inhibition at 10 uM after 48 hrs by MTT assay; type: functional; conditions: LS180, 48 h, read-out: GI
Procedure, shortened: (§1)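 Adherent lines at 70–75% confluence, grown at 37 °C in 5% CO2 with 10% FCS. Exposed 48 h to compound in DMSO (vehicle <0.2% v/v). MTT dye added 3 h before termination; formazan dissolved in DMSO, OD 570 nm with 620 nm reference. Growth inhibition expressed as % of untreated; IC50 taken from the dose series.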

[2] = Cytotoxicity against human HL60 cells assessed as cell growth inhibition at 0.5 uM after 48 hrs by MTT assay; type: functional; conditions: HL-60, 48 h, read-out: GI
Procedure, shortened: (§2)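 HL-60 suspension cells, 1.5 × 10^4 per well, grown at 37 °C in 5% CO2 with 10% FCS. Treated 48 h with compound in DMSO (vehicle <0.2% v/v). MTT added 3 h before the end. Formazan dissolved in DMSO and read at 570 nm (reference 620 nm). % growth inhibition computed against untreated cells; IC50 taken from the concentration series.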

[3] = Cytotoxicity against human MIAPaCa2 cells assessed as cell growth inhibition after 48 hrs by MTT assay; type: functional, cell-based; conditions: MIA PaCa-2, 48 h; procedure, shortened: as §1
Vero [4] = assay: Selectivity index, ratio of IC50 for African green monkey Vero cells to IC50 for human MIAPaCa2 cells; type: functional
Procedure, shortened: (§3)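 Suspension cells were seeded at 1.5 × 10^4 per well and adherent lines at 70–75% confluence, then exposed to a range of concentrations. MTT was added 3 h before the end, formazan dissolved in DMSO, and OD read at 570 nm (reference 620 nm). Growth inhibition was taken relative to untreated cells. IC50 came from the MTT data; SI = IC50 in Vero cells / IC50 in the tumour line.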

[5] = Cytotoxicity against human HepG2 cells assessed as cell growth inhibition at 50 uM after 48 hrs by MTT assay; type: functional; conditions: HepG2, 48 h, read-out: GI; procedure, shortened: as §1
[6] = Cytotoxicity against human MIAPaCa2 cells assessed as cell growth inhibition at 10 uM after 48 hrs by MTT assay; type: functional; conditions: MIA PaCa-2, 48 h, read-out: GI; procedure, shortened: as §1
[7] = Cytotoxicity against human HepG2 cells assessed as cell growth inhibition after 48 hrs by MTT assay; type: functional, cell-based; conditions: HepG2, 48 h; procedure, shortened: as §1
[8] = Cytotoxicity against human HL60 cells assessed as cell growth inhibition at 50 uM after 48 hrs by MTT assay; type: functional; conditions: HL-60, 48 h, read-out: GI; procedure, shortened: as §2
[9] = Cytotoxicity against human MIAPaCa2 cells assessed as cell growth inhibition at 1 uM after 48 hrs by MTT assay; type: functional; conditions: MIA PaCa-2, 48 h, read-out: GI; procedure, shortened: as §1
[10] = Cytotoxicity against human LS180 cells assessed as cell growth inhibition at 30 uM after 48 hrs by MTT assay; type: functional; conditions: LS180, 48 h, read-out: GI; procedure, shortened: as §1
HepG2 = assay: Selectivity index, ratio of IC50 for African green monkey Vero cells to IC50 for human HepG2 cells; type: functional; procedure, shortened: as §3
[11] = Cytotoxicity against human MIAPaCa2 cells assessed as cell growth inhibition at 30 uM after 48 hrs by MTT assay; type: functional; conditions: MIA PaCa-2, 48 h, read-out: GI; procedure, shortened: as §1
[12] = Cytotoxicity against human PC3 cells assessed as cell growth inhibition at 50 uM after 48 hrs by MTT assay; type: functional; conditions: PC-3, 48 h, read-out: GI; procedure, shortened: as §1
Vero [13] = assay: Selectivity index, ratio of IC50 for African green monkey Vero cells to IC50 for human HL60 cells; type: functional; procedure, shortened: as §3
[14] = Selectivity index, ratio of IC50 for African green monkey Vero cells to IC50 for human LS180 cells; type: functional; procedure, shortened: as §3
[15] = Cytotoxicity against human PC3 cells assessed as cell growth inhibition at 0.5 uM after 48 hrs by MTT assay; type: functional; conditions: PC-3, 48 h, read-out: GI; procedure, shortened: as §1
[16] = Cytotoxicity against human LS180 cells assessed as cell growth inhibition at 0.5 uM after 48 hrs by MTT assay; type: functional; conditions: LS180, 48 h, read-out: GI; procedure, shortened: as §1
[17] = Cytotoxicity against human MIAPaCa2 cells assessed as cell growth inhibition at 0.5 uM after 48 hrs by MTT assay; type: functional; conditions: MIA PaCa-2, 48 h, read-out: GI; procedure, shortened: as §1
[18] = Cytotoxicity against human PC3 cells assessed as cell growth inhibition at 30 uM after 48 hrs by MTT assay; type: functional; conditions: PC-3, 48 h, read-out: GI; procedure, shortened: as §1
[19] = Cytotoxicity against human HL60 cells assessed as cell growth inhibition at 1 uM after 48 hrs by MTT assay; type: functional; conditions: HL-60, 48 h, read-out: GI; procedure, shortened: as §2
[20] = Cytotoxicity against human HepG2 cells assessed as cell growth inhibition at 30 uM after 48 hrs by MTT assay; type: functional; conditions: HepG2, 48 h, read-out: GI; procedure, shortened: as §1
[21] = Cytotoxicity against human HepG2 cells assessed as cell growth inhibition at 1 uM after 48 hrs by MTT assay; type: functional; conditions: HepG2, 48 h, read-out: GI; procedure, shortened: as §1
[22] = Cytotoxicity against human HepG2 cells assessed as cell growth inhibition at 0.5 uM after 48 hrs by MTT assay; type: functional; conditions: HepG2, 48 h, read-out: GI; procedure, shortened: as §1
[23] = Cytotoxicity against human HL60 cells assessed as cell growth inhibition after 48 hrs by MTT assay; type: functional, cell-based; conditions: HL-60, 48 h; procedure, shortened: as §2
[24] = Cytotoxicity against human MIAPaCa2 cells assessed as cell growth inhibition at 50 uM after 48 hrs by MTT assay; type: functional; conditions: MIA PaCa-2, 48 h, read-out: GI; procedure, shortened: as §1
Vero [25] = assay: Selectivity index, ratio of IC50 for African green monkey Vero cells to IC50 for human PC3 cells; type: functional; procedure, shortened: as §3
[26] = Cytotoxicity against human PC3 cells assessed as cell growth inhibition at 1 uM after 48 hrs by MTT assay; type: functional; conditions: PC-3, 48 h, read-out: GI; procedure, shortened: as §1
[27] = Cytotoxicity against human LS180 cells assessed as cell growth inhibition at 50 uM after 48 hrs by MTT assay; type: functional; conditions: LS180, 48 h, read-out: GI; procedure, shortened: as §1
[28] = Cytotoxicity against human PC3 cells assessed as cell growth inhibition after 48 hrs by MTT assay; type: functional, cell-based; conditions: PC-3, 48 h
Procedure, shortened: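 Exposed 48 h to compound in DMSO (vehicle <0.2% v/v). MTT dye added 3 h before termination; formazan dissolved in DMSO, OD 570 nm with 620 nm reference. Growth inhibition expressed as % of untreated; IC50 taken from the dose series.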

[29] = Cytotoxicity against human HL60 cells assessed as cell growth inhibition at 10 uM after 48 hrs by MTT assay; type: functional; conditions: HL-60, 48 h, read-out: GI; procedure, shortened: as §2
[30] = Lipophilicity, log P of the compound; type: physicochemical; conditions: octanol/water
[31] = Cytotoxicity against human HepG2 cells assessed as cell growth inhibition at 10 uM after 48 hrs by MTT assay; type: functional; conditions: HepG2, 48 h, read-out: GI; procedure, shortened: as §1
[32] = Cytotoxicity against human LS180 cells assessed as cell growth inhibition at 1 uM after 48 hrs by MTT assay; type: functional; conditions: LS180, 48 h, read-out: GI; procedure, shortened: as §1
[33] = Aqueous solubility of the compound at pH 7; type: physicochemical
[34] = Cytotoxicity against human PC3 cells assessed as cell growth inhibition at 10 uM after 48 hrs by MTT assay; type: functional; conditions: PC-3, 48 h, read-out: GI; procedure, shortened: as §1
[35] = Cytotoxicity against human HL60 cells assessed as cell growth inhibition at 30 uM after 48 hrs by MTT assay; type: functional; conditions: HL-60, 48 h, read-out: GI; procedure, shortened: as §2
[36] = Cytotoxicity against human LS180 cells assessed as cell growth inhibition after 48 hrs by MTT assay; type: functional, cell-based; conditions: LS180, 48 h; procedure, shortened: as §1

Structure (SMILES)	inhibition of growth at 10 µM [1]	inhibition of growth at 0.5 µM [2]	IC50 [3]	Ratio IC50 (Vero [4])	inhibition of growth at 50 µM [5]	inhibition of growth at 10 µM [6]	IC50 [7]	inhibition of growth at 50 µM [8]	inhibition of growth at 1 µM [9]	inhibition of growth at 30 µM [10]	Ratio IC50 (HepG2)	inhibition of growth at 30 µM [11]	inhibition of growth at 50 µM [12]	Ratio IC50 (Vero [13])	Ratio IC50 [14]	inhibition of growth at 0.5 µM [15]	inhibition of growth at 0.5 µM [16]	inhibition of growth at 0.5 µM [17]	inhibition of growth at 30 µM [18]	inhibition of growth at 1 µM [19]	further results
C[C@H]1[C@@H](OCCOc2ccc(/C=C/C(=O)c3ccco3)cc2)O[C@@H]2O[C@@]3(C)CC[C@H]4[C@H](C)CC[C@@H]1[C@@]24OO3	26.9%	38%	> 50 µM	59	26.9 to 42.6%	26.2%	22 µM	91.7%	19.1%	26.9%	68	39.8 to 67.3%	69.4%	90	>200	15.1%	20%	18.4%	55.1 to 58.1%	57.5%	inhibition of growth at 30 µM [20]: 25.2 to 67.3%; inhibition of growth at 1 µM [21]: 14.7%; inhibition of growth at 0.5 µM [22]: 1%; IC50 [23]: 0.7 µM; inhibition of growth at 50 µM [24]: 77.5%; Ratio IC50 (Vero [25]): 94; inhibition of growth at 1 µM [26]: 15.8%; inhibition of growth at 50 µM [27]: 28.3%; IC50 [28]: 24 µM; inhibition of growth at 10 µM [29]: 87.4%; logP [30]: 5.34 to 7.45; inhibition of growth at 10 µM [31]: 24.8%; inhibition of growth at 1 µM [32]: 25.7%; solubility [33]: < 10 µg/mL; inhibition of growth at 10 µM [34]: 43.4%; inhibition of growth at 30 µM [35]: 89.1%; IC50 [36]: > 50 µM
COc1cc(/C=C/C(=O)c2ccc(OCCO[C@H]3O[C@@H]4O[C@@]5(C)CC[C@H]6[C@H](C)CC[C@@H]([C@H]3C)[C@@]46OO5)cc2)cc(OC)c1OCCO[C@H]1O[C@@H]2O[C@@]3(C)CC[C@H]4[C@H](C)CC[C@@H]([C@H]1C)[C@@]24OO3	44.6%	77.2%	> 50 µM	100	33.8 to 58.1%	38.7%	4 µM	86.1%	38.1%	58.1%	210	37.4 to 40.1%	57.9%	88	162	34.5%	15.3%	37.3%	57.6%	83.9%	inhibition of growth at 30 µM [20]: 32.9%; inhibition of growth at 1 µM [21]: 41.5%; inhibition of growth at 0.5 µM [22]: 38.8%; IC50 [23]: 0.3 µM; inhibition of growth at 50 µM [24]: 48.1%; Ratio IC50 (Vero [25]): 210; inhibition of growth at 1 µM [26]: 45.9%; inhibition of growth at 50 µM [27]: 70.1%; IC50 [28]: 10 µM; inhibition of growth at 10 µM [29]: 84.6%; logP [30]: 5.34 to 7.45; inhibition of growth at 10 µM [31]: 59.1%; inhibition of growth at 1 µM [32]: 27.6%; solubility [33]: < 10 µg/mL; inhibition of growth at 10 µM [34]: 50.2%; inhibition of growth at 30 µM [35]: 85.4%; IC50 [36]: 16 µM
